ChEMBL document CHEMBL5108041, “Identification and validation of novel microtubule suppressors with an imidazopyridine scaffold through structure-based virtual screening and docking” (RSC Med Chem, 2022)
Activity calls are given as the source filed them. No cut-off for these calls is given here.

Legend:
[1] = tested on: MCF7; experiment: Antiproliferative activity against human MCF7 cells assessed as cell growth inhibition incubated for 48 hr by MTT assay; conditions: MCF7, 48 h
[2] = tested on: A549; experiment: Antiproliferative activity against human A549 cells assessed as cell growth inhibition incubated for 48 hr by MTT assay; conditions: A549, 48 h
[3] = tested on: MDA-MB-231; experiment: Antiproliferative activity against human MDA-MB-231 cells assessed as cell growth inhibition incubated for 48 hr by MTT assay; format: functional, cell-based
How it was run: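 MTT titration: cells seeded 1×10^4/well for 24 h, then treated 48 h at 37 °C, 5% CO2 with 2.5, 5, 10, 20 μM. MTT 0.5 mg ml⁻¹ for 2 h, formazan in DMSO read at 570 nm; viability relative to 0.1% DMSO control. IC50 is the mean of three replicate experiments ± SD.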

[4] = tested on: MCF7; experiment: Antiproliferative activity against human MCF7 cells assessed as cell growth inhibition at 10 uM incubated for 48 hr by MTT assay; format: functional
How it was run: (§1)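 Cells in RPMI with 10% FBS, 1% pen/strep at 37 °C, 5% CO2. […] MTT 0.5 mg ml⁻¹ for 2 h, formazan dissolved in DMSO, A570; viability = OD treated/OD control × 100. Triplicate.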

[5] = tested on: A549; experiment: Antiproliferative activity against human A549 cells assessed as cell growth inhibition at 10 uM incubated for 48 hr by MTT assay; format: functional; how it was run: as §1
[6] = tested on: MDA-MB-231; experiment: Antiproliferative activity against human MDA-MB-231 cells assessed as cell growth inhibition at 10 uM incubated for 48 hr by MTT assay; format: functional; how it was run: as §1
[7] = Antiproliferative activity against human F180 cells assessed as cell growth inhibition at 10 uM incubated for 48 hr by MTT assay; format: toxicity, cell-based; conditions: f180, 48 h; how it was run: as §1
[8] = molecular target: T1, Tubulin (Homo sapiens) (UniProt P68371+Q9H4B7+P0DPH7+P68366+Q13509+Q71U36+P04350+Q3ZCM7+P07437+P68363+Q9BQE3+Q6PEY2+Q13885+Q9BVA1+Q9BUF5); experiment: Inhibition of tubulin polymerization in human A549 cells assessed as inhibition of microtubule spindle formation with irregular morphology at 9 uM incubated for 24 hrs by immunofluorescence assay; format: cell-based
How it was run: (§2)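 Fixed in 3.7% paraformaldehyde, permeabilised with 0.1% Triton X-100, blocked with 1% BSA 1 h, anti-β-tubulin mouse mAb overnight at 4 °C, Alexa Fluor 488 secondary, DAPI; fluorescence microscopy.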

[9] = molecular target: T2, Tubulin (Sus scrofa) (UniProt P02554+P02550); experiment: Inhibition of porcine Tubulin polymerization assessed as increase in AUC by measuring fluorescence at 15 uM incubated for 1 hr by fluorescence microscopy; format: protein assay
T2 sequence (P02550 whole entry, looked up): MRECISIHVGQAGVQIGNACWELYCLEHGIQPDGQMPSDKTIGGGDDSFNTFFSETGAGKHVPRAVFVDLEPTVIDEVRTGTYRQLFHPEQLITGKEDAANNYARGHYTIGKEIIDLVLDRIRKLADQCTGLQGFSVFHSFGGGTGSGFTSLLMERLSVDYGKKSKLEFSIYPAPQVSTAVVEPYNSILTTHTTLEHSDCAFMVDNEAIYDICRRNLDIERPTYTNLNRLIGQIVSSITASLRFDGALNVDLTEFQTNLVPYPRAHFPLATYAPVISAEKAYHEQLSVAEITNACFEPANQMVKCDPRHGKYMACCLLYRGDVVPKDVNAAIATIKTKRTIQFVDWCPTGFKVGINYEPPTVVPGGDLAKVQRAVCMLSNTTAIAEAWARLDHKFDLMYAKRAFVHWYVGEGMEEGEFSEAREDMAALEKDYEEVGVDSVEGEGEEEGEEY
T2 sequence (P02554 whole entry, looked up): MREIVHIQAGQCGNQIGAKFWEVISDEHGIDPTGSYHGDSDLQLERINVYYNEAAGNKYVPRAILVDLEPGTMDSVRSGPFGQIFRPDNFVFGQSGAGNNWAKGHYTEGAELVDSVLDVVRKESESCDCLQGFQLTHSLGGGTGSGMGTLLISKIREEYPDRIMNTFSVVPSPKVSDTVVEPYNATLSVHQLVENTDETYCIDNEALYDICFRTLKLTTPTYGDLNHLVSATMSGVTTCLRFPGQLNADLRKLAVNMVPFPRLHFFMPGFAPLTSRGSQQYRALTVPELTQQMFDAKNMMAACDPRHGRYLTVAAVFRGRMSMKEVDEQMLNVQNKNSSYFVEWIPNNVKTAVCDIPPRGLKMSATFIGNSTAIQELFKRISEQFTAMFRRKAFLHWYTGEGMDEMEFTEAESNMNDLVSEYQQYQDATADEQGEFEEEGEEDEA

[10] = molecular target: Tubulin; experiment: Inhibition of tubulin polymerization in human MCF7 cells by ELISA; format: cell-based
[11] = molecular target: T1, Tubulin (Homo sapiens); experiment: Inhibition of tubulin polymerization in human A549 cells assessed as inhibition of microtubule spindle formation with irregular morphology at 13 uM incubated for 24 hrs by immunofluorescence assay; format: cell-based; how it was run: as §2
[12] = molecular target: T2, Tubulin (Sus scrofa); experiment: Inhibition of porcine Tubulin polymerization assessed as decrease in AUC by measuring fluorescence at 15 uM incubated for 1 hr by fluorescence microscopy; format: protein assay
How it was run: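 Porcine tubulin at 2 mg ml⁻¹ in 80 mM PIPES, 2 mM MgCl₂, 0.5 mM EGTA pH 6.9, with 10 μM fluorescent reporter, 1 mM GTP and 15% glycerol, in a pre-warmed plate. […] Fluorescence (ex 360, em 450 nm) read once per min for 60 min at 37 °C. Area under the curve scored against the untreated control, taken as 100%.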

[13] = tested on: MCF7; experiment: Cell cycle arrest in human MCF7 assessed as accumulation at pre G phase at 6 uM incubated for 24 hrs by propidium iodide staining flow cytometry; format: functional
How it was run: (§3)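 MCF-7 cells exposed to 6 μM for 24 h, DMSO vehicle control. Cells harvested, fixed in 70% ethanol on ice 15 min, then stained 1 h at room temperature with PI solution containing 0.1 mg mL⁻¹ RNaseA and 0.05% Triton X-100. DNA content read by flow cytometry; percentage of cells in each phase.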

[14] = tested on: MCF7; experiment: Cell cycle arrest in human MCF7 assessed as accumulation at G1 phase at 6 uM incubated for 24 hrs by propidium iodide staining flow cytometry; format: functional; how it was run: as §3
[15] = tested on: MCF7; experiment: Cell cycle arrest in human MCF7 assessed as accumulation at G2/M phase at 6 uM incubated for 24 hrs by propidium iodide staining flow cytometry; format: functional; how it was run: as §3
[16] = tested on: MCF7; experiment: Cell cycle arrest in human MCF7 assessed as accumulation at S phase at 6 uM incubated for 24 hrs by propidium iodide staining flow cytometry; format: functional; how it was run: as §3
[17] = tested on: MCF7; experiment: Induction of apoptosis in human MCF7 cells assessed as early apoptotic cells at 6 uM incubated for 24 hrs by Annexin V-FITC/propidium iodide staining based flow cytometry (reference value: 0.55 %); format: functional
[18] = tested on: MCF7; experiment: Induction of apoptosis in human MCF7 cells assessed as late apoptotic cells at 6 uM incubated for 24 hrs by Annexin V-FITC/propidium iodide staining based flow cytometry (reference value: 0.17 %); format: functional
[19] = tested on: MCF7; experiment: Induction of apoptosis in human MCF7 cells assessed as necrotic cells at 6 uM incubated for 24 hrs by Annexin V-FITC/propidium iodide staining based flow cytometry (reference value: 0.76 %); format: functional
[20] = tested on: MCF7; experiment: Induction of apoptosis in human MCF7 cells assessed as Caspase-9 level at 6 uM incubated for 24 hrs by ELISA; format: functional
How it was run: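 MCF-7 cells incubated with or without 6 μM for 24 h, washed in PBS, lysed; caspase-9 in lysates quantified by ELISA kit (ng ml⁻¹). Mean of three replicates ± SD.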

[21] = tested on: MCF7; experiment: Induction of apoptosis in human MCF7 cells assessed as Bcl-2 level at 6 uM incubated for 24 hrs by ELISA; format: functional
How it was run: (§4)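 MCF-7 in RPMI1640 with 10% FBS, exposed to 6 μM for 24 h, lysed in cell extraction buffer, lysate diluted in standard diluent; Bax (pg ml⁻¹) and Bcl2 (ng ml⁻¹) measured by ELISA. Mean of three replicates ± SD.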

[22] = tested on: MCF7; experiment: Induction of apoptosis in human MCF7 cells assessed as Bax level at 6 uM incubated for 24 hrs by ELISA; format: functional; how it was run: as §4
[23] = Homo sapiens, MDA-MB-231, 48 h, read-out: IC50

Compound | IC50 [1] | IC50 [2] | IC50 [3, 23] | inhibition [9] | IC50 [10] | inhibition at 10 µM [4] | inhibition at 10 µM [5] | inhibition at 10 µM [6] | Activity [7] | other results
CCOc1ccc(C2C3=C(CCCC3=O)Nc3c2c(C)nn3-c2nc(C)cc(C)n2)cc1OC (stereo not given) | 23.2 µM | > 20 µM | > 23 µM |  |  | 40% | 40% | 40% | Toxic | 
COc1ccc(C2CC(O)=Nc3c2ncn3-c2cccc(C(F)(F)F)c2)cc1O (stereo not given) |  |  |  |  |  | 50% | 40% | 60% | Toxic | inhibition [12]: Active; Activity [13]: 1.48%; Activity [14]: 53.91%; Activity [15]: 3.38%; Activity [16]: 42.71%; Activity [17]: 5.96%; Activity [18]: 14.29%; Activity [19]: 7.11%; Activity [20]: 13.7 ng/mL; Activity [21]: 2.1 ng/mL; Activity [22]: 207.6 pg/mL

Further lines, with some results ahead:

IC50 [1] | IC50 [2] | IC50 [3, 23] | inhibition [9] | IC50 [10] | Compound | inhibition at 10 µM [4] | inhibition at 10 µM [5] | inhibition at 10 µM [6] | Activity [7] | other results
11 µM | 9.4 µM | 19.5 µM | Active | 12.8 µM | COc1ccc(C(=O)c2cn(CC(=O)Nc3ccc(F)cc3)c3cc(OC)c(OC)cc3c2=O)cc1 | 50% | 50% | 50% | Toxic | inhibition [8]: Active
0.0061 µM | 0.015 µM | 0.0193 µM |  |  | CC(=O)O[C@H]1C(=O)[C@@]2(C)[C@H]([C@H](OC(=O)c3ccccc3)[C@]3(O)C[C@H](OC(=O)[C@H](O)[C@@H](NC(=O)c4ccccc4)c4ccccc4)C(C)=C1C3(C)C)[C@]1(OC(C)=O)CO[C@@H]1C[C@@H]2O [PACLITAXEL] |  |  |  |  | 
12 µM | 13.2 µM |  | Active | 13.1 µM | COc1cc2c(=O)c(C(=O)c3ccc(F)cc3)cn(CC(=O)Nc3ccc(F)c(F)c3)c2cc1OC | 50% | 20% | 80% | Toxic | IC50 ([3]; time 48 hrs): 14.1 µM; inhibition [11]: Active
